Reference: ChEMBL document CHEMBL4613235, “A scaffold replacement approach towards new sirtuin 2 inhibitors” (Bioorg Med Chem, 2020)

Experiments:
[1] = biological target: T1, NAD-dependent protein deacetylase sirtuin-2 (Homo sapiens) (UniProt Q8IXJ6); test: (§1) Inhibition of recombinant GST-tagged human SIRT2 expressed in Escherichia coli at 200 uM using FLUOR DE LYS SIRT2 as substrate preincubated with substrate for 5 mins followed by enzyme addition and measured after 1 hr in presence of NAD+ by fluorescence based assay relative to control
T1 sequence (whole entry): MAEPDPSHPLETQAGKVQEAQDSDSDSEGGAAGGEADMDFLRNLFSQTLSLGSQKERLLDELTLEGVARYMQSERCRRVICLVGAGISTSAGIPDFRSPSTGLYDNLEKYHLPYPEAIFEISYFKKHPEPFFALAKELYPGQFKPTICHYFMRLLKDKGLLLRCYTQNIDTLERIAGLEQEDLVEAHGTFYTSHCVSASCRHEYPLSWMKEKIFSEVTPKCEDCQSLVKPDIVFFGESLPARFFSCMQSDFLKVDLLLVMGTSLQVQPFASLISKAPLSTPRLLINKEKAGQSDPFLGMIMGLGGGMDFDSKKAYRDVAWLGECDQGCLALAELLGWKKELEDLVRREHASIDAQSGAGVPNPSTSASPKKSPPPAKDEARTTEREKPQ
Procedure, shortened: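 Fluor de Lys assay using GST-SIRT2 produced in-house and acetylated peptide substrate KI179 at 0.7 Km, with NAD+ at 0.9 Km in SIRT assay buffer. Buffer, substrate, NAD+ and compound in DMSO were preincubated 5 min at room temp; enzyme started the 1 h, 37 °C reaction. Developer with nicotinamide was added for 45 min at 37 °C; fluorescence read at ex 370/em 460 nm. SD, n = 3.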

[2] = biological target: T2, NAD-dependent protein deacetylase sirtuin-1 (Homo sapiens) (UniProt Q96EB6); test: Inhibition of recombinant GST-tagged human SIRT1 at 200 uM using FLUOR DE LYS SIRT1 as substrate preincubated with substrate for 5 mins followed by enzyme addition and measured after 1 hr in presence of NAD+ by fluorescence based assay relative to control
T2 sequence (whole entry): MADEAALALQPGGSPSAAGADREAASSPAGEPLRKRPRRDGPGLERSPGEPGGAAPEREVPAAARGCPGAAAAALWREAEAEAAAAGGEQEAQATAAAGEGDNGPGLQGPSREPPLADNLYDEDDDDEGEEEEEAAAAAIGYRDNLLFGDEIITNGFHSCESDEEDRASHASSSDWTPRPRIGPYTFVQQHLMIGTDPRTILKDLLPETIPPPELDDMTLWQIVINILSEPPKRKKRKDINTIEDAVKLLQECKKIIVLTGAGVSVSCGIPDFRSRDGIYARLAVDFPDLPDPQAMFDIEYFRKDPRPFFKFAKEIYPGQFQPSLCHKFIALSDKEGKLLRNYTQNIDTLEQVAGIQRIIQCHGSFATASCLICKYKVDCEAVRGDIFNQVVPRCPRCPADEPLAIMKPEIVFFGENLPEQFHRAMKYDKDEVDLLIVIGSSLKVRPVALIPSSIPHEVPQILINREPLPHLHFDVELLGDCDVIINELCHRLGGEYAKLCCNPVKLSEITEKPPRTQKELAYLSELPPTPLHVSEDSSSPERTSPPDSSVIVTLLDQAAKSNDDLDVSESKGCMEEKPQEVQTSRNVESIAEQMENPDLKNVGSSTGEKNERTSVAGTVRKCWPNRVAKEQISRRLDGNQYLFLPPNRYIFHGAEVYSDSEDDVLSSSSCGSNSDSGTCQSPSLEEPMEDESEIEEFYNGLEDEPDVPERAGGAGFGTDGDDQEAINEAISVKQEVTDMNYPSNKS
Procedure, shortened: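 Fluor de Lys assay using GST-SIRT1 produced in-house and acetylated peptide substrate KI177 at 0.7 Km, with NAD+ at 0.9 Km in SIRT assay buffer. Buffer, substrate, NAD+ and compound in DMSO were preincubated 5 min at room temp, then enzyme was added and run 1 h at 37 °C. Developer plus nicotinamide was added for 45 min at 37 °C. Read at ex 370/em 460 nm. SD, n = 3.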

[3] = biological target: T3, NAD-dependent protein deacetylase sirtuin-3, mitochondrial (Homo sapiens) (UniProt Q9NTG7); test: as §1, with “recombinant N-terminal His-tagged” for “recombinant GST-tagged”, “human sirtuin 3 (102 to 399 residues)” for “human SIRT2”, “using fluor de lys” for “using FLUOR DE LYS”
T3 sequence (whole entry): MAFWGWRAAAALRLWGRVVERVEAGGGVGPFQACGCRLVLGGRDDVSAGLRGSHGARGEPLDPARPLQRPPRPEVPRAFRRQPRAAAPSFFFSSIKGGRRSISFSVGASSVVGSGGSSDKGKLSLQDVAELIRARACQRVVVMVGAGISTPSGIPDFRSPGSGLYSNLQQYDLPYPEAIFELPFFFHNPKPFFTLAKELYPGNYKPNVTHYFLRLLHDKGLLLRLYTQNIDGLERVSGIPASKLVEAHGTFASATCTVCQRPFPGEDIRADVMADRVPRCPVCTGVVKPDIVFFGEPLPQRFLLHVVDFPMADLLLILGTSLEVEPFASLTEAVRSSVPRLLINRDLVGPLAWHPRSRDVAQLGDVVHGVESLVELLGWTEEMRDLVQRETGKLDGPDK
Procedure, shortened: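 Purchased recombinant His-SIRT3 was used with Fluor de Lys acetylated peptide substrate KI179 at 0.7 Km and NAD+ at 0.9 Km in SIRT assay buffer. Compound in DMSO was preincubated 5 min at room temp with buffer, substrate and NAD+; enzyme addition began the 1 h, 37 °C reaction. Developer with nicotinamide followed for 45 min at 37 °C; ex 370/em 460 nm read-out. SD, n = 3.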

inhibition [1] [%]	inhibition [2] [%]	inhibition [3] [%]	SMILES
26	–	–	CCCCCc1cc(=O)c2cc(Cl)cc(Br)c2[nH]1
15	–	–	O=S1(=O)NC(CCc2ccccc2)=Cc2ccccc21
13	–	–	O=C1CCC(=O)N1CCN1C(=O)c2ccc(Br)cc2S1(=O)=O
15	–	–	O=S1(=O)N=C(CCc2ccccc2)Nc2c(Br)cc(Br)cc21
32	4.4	5.8	CCCCCC1Nc2c(Br)cc(Br)cc2S(=O)(=O)N1 (centres undefined)
12	17	14	O=C1c2ccccc2S(=O)(=O)N1CCCc1cccnc1
58	7.6	41	O=c1cc(Cc2ccccc2)[nH]c2c(Br)cc(Cl)cc12
6.2	–	–	O=C1c2ccc(Br)cc2S(=O)(=O)N1CCc1cccc([N+](=O)[O-])c1
34	14	14	O=C1c2ccccc2S(=O)(=O)N1CCc1ccccc1
10	–	–	O=S1(=O)N=C(CCc2ccc(Br)cc2)Nc2c(Br)cc(Br)cc21
–	9.8	4.5	CCCCCc1cc(=O)c2cc(Cl)cc(Br)c2o1
15	–	–	O=C1c2ccc(Br)cc2S(=O)(=O)N1CCc1cccc(Br)c1
59	9.7	9.9	O=S1(=O)NC(CCc2cccc(Br)c2)Nc2c(Br)cc(Br)cc21 (centres undefined)
53	–	–	COC(=O)CCCCc1cc(=O)c2cc(Cl)cc(Br)c2[nH]1
24	0	3.2	O=S1(=O)N=C(CCc2cccc(Br)c2)Nc2c(Br)cc(Br)cc21
12	5.2	15	O=C1c2ccc(Br)cc2S(=O)(=O)N1CCc1ccc(O)cc1
6.9	–	–	CCCCCN1C(=O)c2ccc(Br)cc2S1(=O)=O
13	8.7	7.2	CCOC(=O)CCCN1C(=O)c2ccccc2S1(=O)=O
47	4.6	54	O=S1(=O)NC(CCc2ccccc2)Nc2c(Br)cc(Br)cc21 (centres undefined)
75	–	–	O=c1cc(CCc2ccccc2)oc2c(Br)cc(Cl)cc12
29	–	–	CCCCC1=Cc2ccc(Br)cc2S(=O)(=O)N1
34	–	–	CCCCCN1C(=O)c2ccccc2S1(=O)=O
74	25	28	O=c1ccc2cc(CCC3Nc4c(Br)cc(Br)cc4S(=O)(=O)N3)ccc2[nH]1 (centres undefined)
4.7	3.8	1.6	O=C1c2ccc(Br)cc2S(=O)(=O)N1CCc1ccccc1
12	–	–	CCCCC1=Cc2ccccc2S(=O)(=O)N1
35	–	–	O=S1(=O)NC(CCc2ccccc2)=Cc2ccc(Br)cc21
